Assay outcomes: PubChem BioAssay, several laboratories
Platelet DG rel: inhibitors of platelet dense granule secretion, primary screen, cell-based, MLPCN, human platelets | AID 1663, 2009 | inhibition, %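 (compounds screened at 7.5 µM in platelet-rich plasma)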 | hit rate 0.22% among 300,000 | human platelet-rich plasma, SFLLRN dense granule ATP release, luminescence;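 active = mean replicate score, as percent of positive control, at or above 50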
STAT1 blocker: STAT1 signaling inhibitors, primary screen, cell-based, HTS, luciferase reporter; NIH 3T3 STAT1-luciferase reporter, IFN-gamma, luminescence; inhibition, % at 5.5 µM; hit rate 0.35% among 200,000; AID 920, 2007;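 active = inhibition above a set limit, the mean inhibition across all tested compounds plus 3 SD, cut at about 34% in these data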;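 also: 0% = IFN-gamma with DMSO and 100% = IFN-gamma with 300 µM nifuroxazide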
STAT3 act-1: IL-6 driven STAT3 reporter potentiators, primary screen, U3A cells, luciferase, luminescence, MLSCN library; IL-6 STAT3-luciferase reporter; 100% = signal with IL-6 EC80 alone; activation (% of control), % at 5.6 µM; AID 871, 2007; hit rate 0.91% among 190,000;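 active = activation above the screen-wide mean of compound activation plus 3 SD, cut at about 130% in these data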;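 also: 0% = background luminescence of wells with medium and substrate only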
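Test system: human U3A cells carrying STAT3-luciferase construct; control set: IL-6-only wells as 100% reference; timing: compound pre-incubation 1 h before IL-6, then 6 h stimulation at 37 °C; also added: IL-6 stimulus at 33 ng/mL final; evaluation: % activation versus median of IL-6-stimulated wells; detection: reporter luminescence signal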
PERK inhibitor: block of dimerizer-induced PERK translation repression, primary screen, PERK inhibitor project, CHO PERK-DD cells, SEAP luminescence, HTS | inhibition, % at 5.6 µM | AID 1416, 2008 | hit rate 0.17% among 220,000 | Eukaryotic translation initiation factor 2-alpha kinase 3 (Homo sapiens), Q9NZJ5 | CHO PERK-DD fusion, SEAP luminescence translation reporter;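 active = inhibition above the mean inhibition of all tested compounds plus 3 SD, set separately per screening campaign, cut at about 2.9% in these data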;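 also: PERK kinase domain activated by AP20187 dimerizer at 100 nM; 0% = DMSO with dimerizer and 100% = rapamycin at 8.4 µM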
Target sequence (Q9NZJ5 whole entry, looked up, the tested form may be a part): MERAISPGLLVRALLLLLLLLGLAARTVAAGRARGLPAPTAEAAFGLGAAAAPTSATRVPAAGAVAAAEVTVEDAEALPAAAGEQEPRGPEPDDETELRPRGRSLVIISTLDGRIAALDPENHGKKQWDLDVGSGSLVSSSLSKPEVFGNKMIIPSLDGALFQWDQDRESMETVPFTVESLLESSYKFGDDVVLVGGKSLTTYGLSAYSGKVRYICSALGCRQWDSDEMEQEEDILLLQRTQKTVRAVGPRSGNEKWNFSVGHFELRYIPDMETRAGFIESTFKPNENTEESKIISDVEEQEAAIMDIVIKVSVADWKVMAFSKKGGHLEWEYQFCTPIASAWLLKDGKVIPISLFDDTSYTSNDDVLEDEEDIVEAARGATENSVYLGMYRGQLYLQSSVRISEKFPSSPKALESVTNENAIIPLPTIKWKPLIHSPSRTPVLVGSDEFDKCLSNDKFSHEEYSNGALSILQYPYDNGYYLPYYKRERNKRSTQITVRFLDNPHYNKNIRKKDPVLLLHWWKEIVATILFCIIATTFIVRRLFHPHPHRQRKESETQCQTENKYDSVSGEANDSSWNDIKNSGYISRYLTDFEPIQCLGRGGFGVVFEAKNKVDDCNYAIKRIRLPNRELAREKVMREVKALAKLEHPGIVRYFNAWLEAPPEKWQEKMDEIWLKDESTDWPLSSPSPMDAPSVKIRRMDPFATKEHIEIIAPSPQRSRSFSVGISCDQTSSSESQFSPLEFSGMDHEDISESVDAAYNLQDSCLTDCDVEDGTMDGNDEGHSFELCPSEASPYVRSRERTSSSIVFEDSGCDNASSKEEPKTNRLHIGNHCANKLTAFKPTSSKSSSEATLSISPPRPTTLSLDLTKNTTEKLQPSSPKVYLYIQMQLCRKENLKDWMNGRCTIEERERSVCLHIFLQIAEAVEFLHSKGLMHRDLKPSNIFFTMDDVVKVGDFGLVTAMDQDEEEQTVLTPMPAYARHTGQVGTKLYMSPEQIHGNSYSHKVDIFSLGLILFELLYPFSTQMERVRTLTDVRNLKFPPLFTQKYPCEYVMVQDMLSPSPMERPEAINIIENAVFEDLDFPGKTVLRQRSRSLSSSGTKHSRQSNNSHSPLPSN
STAT3 blocker: IL-6 driven STAT3 reporter inhibitors, primary screen, U3A cells, luciferase, luminescence, MLSCN library. IL-6 STAT3-luciferase reporter; host cell line lacks STAT1. hit rate 0.89% among 190,000. inhibition, % at 5.5 µM;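 active = inhibition above the mean inhibition across all screened compounds plus 3 SD, cut at about 44% in these data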;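 also: 0% = DMSO only wells and 100% = 100 µM nifuroxazide control wells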
STAT3 act-2: STAT3 reporter potentiators, retest of hits, confirmation, U3A cells, luciferase, luminescence. shares compounds with STAT3 act-1. IL-6 potentiation; U3A cells lack STAT1; 100 means same as IL-6 alone. potentiation (% of control), % at 5.7 µM. hit rate 64% among 1,200. AID 1267, 2008;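 active = percent activation of the STAT3 luciferase reporter above a set limit taken from the earlier primary screen, cut at about 130% in these data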;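 also: 0% = background signal of medium plus substrate and 100% = median of IL-6 with DMSO wells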
NFkB act STAT3ct: NF-kB reporter activators in human cells, counter-screen for STAT3 activator project; shares compounds with STAT3 act-1; NF-kappaB reporter activation; hit rate 11% among 1,200; activation (% of control), % at 5.7 µM; in the data active = activation above about 120%;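 also: reporter induced by TNF-alpha stimulation; 100% = median of stimulated DMSO wells and 0% = no signal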
STAT1 act STAT3c: STAT1 reporter activators, IFN-gamma induced, counter-screen for STAT3 activator project, cell-based, NIH 3T3, luciferase luminescence | shares compounds with STAT3 act-1 | hit rate 13% among 1,200 | NIH 3T3 STAT1-luciferase reporter | activation (% of control), % at 5.7 µM;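 active = activation above the solvent-only control well mean plus 3 SD, set per screening run, cut at about 120% in these data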;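 also: 100% = IFN-gamma with DMSO median signal so 100% means no change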
* hit, by the source's call. Only some compounds are listed: those with a hit (about 1.4% of all), similar ones and a draw of the others.

How did S=C1NC2(CCCCC2)Nc2ccccc21 do in these assays?
Platelet DG rel: -11; STAT1 blocker: 9; STAT3 act-1: 138*; PERK inhibitor: 0; STAT3 blocker: -42; STAT3 act-2: 121; NFkB act STAT3ct: 96; STAT1 act STAT3c: 92

Results for O=S(=O)(Nc1nc2ccccc2s1)c1ccc(Br)s1 ?
Platelet DG rel: -6; STAT1 blocker: 1; STAT3 act-1: 142*; PERK inhibitor: 0; STAT3 blocker: -47; STAT3 act-2: 134*; NFkB act STAT3ct: 107; STAT1 act STAT3c: 97

How did COc1ccc(N(CC(=O)Nc2ccccc2C(N)=O)S(=O)(=O)c2ccc(C)c([N+](=O)[O-])c2)cc1 do in these assays?
Platelet DG rel: 5; STAT1 blocker: -13; STAT3 act-1: 107; PERK inhibitor: 0; STAT3 blocker: -7

Results for Cn1ncc(Br)c1C(=O)Nc1c(F)c(F)cc(F)c1F ?
Platelet DG rel: -6; STAT1 blocker: -41; STAT3 act-1: 139*; PERK inhibitor: 1; STAT3 blocker: -42; STAT3 act-2: 137*; NFkB act STAT3ct: 115; STAT1 act STAT3c: 148*

What do the screens show for `Cc1cccc(C)c1Nc1nnc(SC/C(O)=C(\C#N)c2nc3ccccc3[nH]2)s1`?
Platelet DG rel: 2; STAT1 blocker: 10; STAT3 act-1: 143*; PERK inhibitor: 1; STAT3 blocker: -55; STAT3 act-2: 152*; NFkB act STAT3ct: 103; STAT1 act STAT3c: 89

How did O=C(c1cccs1)c1c[nH]cc1-c1ccccc1 do in these assays?
Platelet DG rel: -10

How did CN(C)c1ccc(C(C#N)c2ccccc2)nn1 (stereo not drawn) do in these assays?
Platelet DG rel: 2; STAT1 blocker: -6; STAT3 act-1: 106; PERK inhibitor: 0; STAT3 blocker: -5

Results for O=C(CN1C(=O)CC(c2ccccc2)S(=O)(=O)c2ccccc21)N1CCCC1 (stereo not drawn) ?
Platelet DG rel: 2; STAT1 blocker: -2; STAT3 act-1: 103; PERK inhibitor: 1; STAT3 blocker: 9

What do the screens show for `Clc1ccc2nc(SCc3nnc(-c4ccccc4)o3)[nH]c2c1`?
Platelet DG rel: -1; STAT1 blocker: 9; STAT3 act-1: 93; PERK inhibitor: -1; STAT3 blocker: 9

Results for CC1=NN(c2nc(-c3ccc(C)cc3)cs2)C(=O)C1N=Nc1ccc2ccccc2c1 (stereo not drawn) ?
Platelet DG rel: 3; STAT1 blocker: 1; STAT3 act-1: 150*; PERK inhibitor: -1; STAT3 blocker: -54; STAT3 act-2: 142*; NFkB act STAT3ct: 102; STAT1 act STAT3c: 97

Results for CN(C)C(=O)CCC(=O)N1CCCC(N2CCN(c3cccc(C(F)(F)F)c3)CC2)C1 (stereo not drawn) ?
Platelet DG rel: 3

What do the screens show for `COc1ccc(-c2nnc(Nc3nc4c(OC)cccc4s3)o2)c(OC)c1`?
Platelet DG rel: 5; STAT1 blocker: -10; STAT3 act-1: 115; PERK inhibitor: -1; STAT3 blocker: -11

Results for CC(=O)Nc1ccc(S(=O)(=O)NNC(=O)c2cc3c4ccccc4n(C)c3s2)cc1 ?
Platelet DG rel: -2; STAT1 blocker: 4; STAT3 act-1: 139*; PERK inhibitor: 0; STAT3 blocker: -37; STAT3 act-2: 142*; NFkB act STAT3ct: 106; STAT1 act STAT3c: 111

Results for CC(C)NC(=O)CNc1ccc(C(F)(F)F)cc1[N+](=O)[O-] ?
Platelet DG rel: 7; STAT1 blocker: -7; STAT3 act-1: 103; PERK inhibitor: 0; STAT3 blocker: -2

How did CCCc1ccc(C(=O)/C=C/N(C)C)cc1 do in these assays?
Platelet DG rel: -17; STAT1 blocker: -30; STAT3 act-1: 81; PERK inhibitor: 0; STAT3 blocker: 30

Results for Cc1cccc(NC(=O)CSc2nc3c([nH]c4ccccc43)c(=O)n2C)c1 ?
Platelet DG rel: 12; STAT1 blocker: 19; STAT3 act-1: 146*; PERK inhibitor: 1; STAT3 blocker: -40; STAT3 act-2: 135*; NFkB act STAT3ct: 95; STAT1 act STAT3c: 87

How did CCc1ccccc1Nc1nc(N)nc(COC(=O)c2cccn2C)n1 do in these assays?
Platelet DG rel: -6; STAT1 blocker: -9; STAT3 act-1: 147*; PERK inhibitor: -1; STAT3 blocker: -44; STAT3 act-2: 150*; NFkB act STAT3ct: 110; STAT1 act STAT3c: 125*

How did O=C(CCc1nnc(C2CCCCC2)o1)N1CCC(Oc2cccnc2)CC1 do in these assays?
Platelet DG rel: 0; STAT1 blocker: 5; STAT3 act-1: 103; PERK inhibitor: -1; STAT3 blocker: -1

What do the screens show for `O=C(Nc1ccc2c(c1)oc1ccc(S(=O)(=O)N3CCCC3)cc12)C1CC1`?
Platelet DG rel: 5; STAT1 blocker: -1; STAT3 act-1: 154*; PERK inhibitor: 0; STAT3 blocker: -60; STAT3 act-2: 94; NFkB act STAT3ct: 103; STAT1 act STAT3c: 102

How did CCN(CC)S(=O)(=O)c1cccc(-c2nnc(SCCCC(=O)c3ccccc3)o2)c1 do in these assays?
Platelet DG rel: 3; STAT1 blocker: 10; STAT3 act-1: 99; PERK inhibitor: 0; STAT3 blocker: 5

Results for Cc1cccc(Nc2nnc(SC/C(O)=C(\C#N)c3nc4ccccc4[nH]3)s2)c1C ?
Platelet DG rel: -2; STAT1 blocker: 16; STAT3 act-1: 148*; PERK inhibitor: 0; STAT3 blocker: -63; STAT3 act-2: 145*; NFkB act STAT3ct: 103; STAT1 act STAT3c: 90

How did Cc1ccc(S(=O)(=O)N2CCN(C(=S)NCc3ccc4c(c3)OCO4)CC2)cc1 do in these assays?
Platelet DG rel: 3; STAT1 blocker: 5; STAT3 act-1: 100; PERK inhibitor: 1; STAT3 blocker: 1

How did COc1ccc(NC(=O)CN(C)C(=O)/C=C/c2cn(-c3ccccc3)nc2-c2cccs2)cc1 do in these assays?
Platelet DG rel: 13
